Each structure is given as a SMILES string. Converted amounts (≈) assume the structure as drawn.

Data set [1] is described as follows: Aqueous solubility of the compound after 1 hrs by HPLC-UV method. As to conditions: deionized water. Format: physicochemical. The method, boiled down:
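Shaken in tubes at 25 °C for 1 h, protected from light, then filtered through 0.2 μm filters; filtrate diluted in deionized water and quantified by reversed-phase HPLC-UV (C18 column, room temperature, methanol/water 70:30 v/v, 1.0 mL min−1).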

In data set [2] the test system is HT-29. As to the kind of experiment: Cytotoxicity against human HT-29 cells assessed as reduction in cell viability after 72 hrs by MTT assay. As to conditions: HT-29, 72 h. It is filed as functional, cell-based. The method, boiled down: (§1)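 HT29 cells were cultured in RPMI-1640 with glutamine and 10% FBS, seeded at 2000–7500 cells/well, and exposed for 72 h to drug in DMSO (final DMSO <0.1%). MTT was added at 0.83 mg mL−1 final and incubated overnight, then cells were lysed in SDS/HCl and read at 570 nm. Survival was expressed as percent of drug-free control; five replicate wells.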

A short description of data set [3]: Cytotoxicity against HEK293FT cells assessed as reduction in cell viability up to 20 uM. Format: cell-based. Conditions: human.
Data set [4] is described as follows: Cytotoxicity against HEK293FT cells expressing GLUT1 assessed as reduction in cell viability up to 20 uM. It is filed as cell-based. As to conditions: human.
Data set [5] can be described thus: Ratio of CA4 aqueous solubility to test compound aqueous solubility. It is filed as physicochemical. As to conditions: buffer.
Data set [6] has as its system HT-29. As to the kind of experiment: […] for human HT-29 cells assessed as reduction in cell viability after 72 hrs by MTT assay. Format: functional. The method, boiled down: as §1
The nature of data set [7]: Toxicity in ip dosed DBA/2 mouse assessed as reduction in 15% body weight administered as daily dose for 3 days. It is filed as organism-based. Conditions: in vivo. The essentials:
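Adult male DBA/2 mice were dosed i.p. at 10 mL kg−1, with 5 per group. Controls (n = 8) received saline. MTD was the dose allowing 15% median body-weight loss with no toxic deaths or marked change in general signs within 3 days.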

Another data set has as its system Mus musculus. Description: Ratio of compound MTD to CA4 MTD in ip dosed DBA/2 mouse assessed as reduction in 15% body weight administered as daily dose for 3 days. It is filed as ADME, organism-based. Conditions: in vivo, 72 h.

`COc1ccc(/C=C\c2cc(OC)c(OC)c(OC)c2)cc1O[C@@H]1O[C@H](CO)[C@H](O)[C@H](O)[C@H]1O`: in data set [1], the solubility at 1 h came to 2560 µg/mL (≈ 5.35 mM). The IC50 with HT-29 [2] came out at 39.3 µM. Moreover, the Activity result in data set [3] and in data set [4] was “Toxic” throughout. For the same molecule, the Ratio is given as 853 in data set [5] and 34 in the data set on Mus musculus. In addition, the “Ratio IC50” value in the data set on HT-29 [6] came to 54.61. Moreover, the MTD at 72 h in data set [7] worked out at 550 mg/kg.

In the case of `COc1ccc(/C=C\c2cc(OC)c(OC)c(OC)c2)cc1O[C@H]1O[C@H](CO)[C@@H](O)[C@H](O)[C@@H]1O`, the solubility at 1 h in data set [1] was found to be 5890 µg/mL (≈ 12.3 mM). The IC50 with HT-29 [2] came to 11.4 µM. In addition, the Activity result in data set [3] and in data set [4] was “Toxic” in each case. Also, the figures for the Ratio (in data set [5]; with Mus musculus) were 1963 and 16, respectively. The “Ratio IC50” value with HT-29 [6] is 15.89. Also, the MTD at 72 h in data set [7] stood at 400 mg/kg.

Source of the values: ChEMBL document CHEMBL4257448, “Deciphering the origins of molecular toxicity of combretastatin A4 and its glycoconjugates: interactions with major drug transporters and their safety profiles in vitro and in vivo” (Medchemcomm, 2017).
